Activity calls are given as the source filed them. The rule behind the calls is not given here.
Tests used:
[1] = species: Rattus norvegicus; test: Concentration required for the maximal release of state 4 respiration of rat liver mitochondria using succinate as substrate; type: functional
Method in brief: (§1)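 Rat liver mitochondria isolated by a prior method, about 0.7 mg/mL in most runs. Medium: 200 mM sucrose, 2 mM MgCl2, 1 mM EDTA, 10 mM potassium phosphate pH 7.2, 25 °C. Substrate 10 mM succinate plus rotenone 1 μg/mg protein. O2 uptake in state 4 followed by Clark electrode after compound addition. Value is the concentration giving maximal release of respiration.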

[2] = species: Rattus norvegicus; test: Concentration required for the maximal release of state 4 respiration of rat liver mitochondria, relative to N'-Benzoyl-hydrazinecarbodithioic acid nonyl ester; type: functional, organism-based
[3] = species: Rattus norvegicus; test: Concentration required for the maximal release of state 4 respiration of rat liver mitochondria using succinate as substrate; Inactive; type: functional; method in brief: as §1

SMILES	C100 [1]	RA [2]	C100 [3]
CCCCCCCCCS/C(S)=N/NC(C)=O	457 µM	0.61	
CCCCCCCCCS/C(S)=N/NC(=O)C1CCCCC1	4.52 µM	35	
CCCCCCCCCSC(=S)N(C)N(C)C(=O)c1ccccc1		0	inactive
CCCCCCCCCSC(=S)NC(=O)c1ccccc1	27.9 µM	5.7	
CCCCCCCCCSC(=S)N(C)NC(=O)c1ccccc1	40.3 µM	6.9	
CCCCCCCCCS/C(S)=N/NC(=O)c1ccc(N(C)C)cc1	6.9 µM	23	
CCCCCCCCCS/C(=N/NC(=O)c1ccccc1)SC	30.1 µM	9.3	
CCCCCCCCCS/C(S)=N/NC(=O)c1ccc([N+](=O)[O-])cc1	1.27 µM	125	
CCCCCCCCCS/C(S)=N/N(C)C(=O)c1ccccc1	112 µM	1.3	
CCCCCCCCCS/C(S)=N/Nc1ccccc1	1530 µM	0.1	
CCCCCCCCCS/C(S)=N/N=C/c1ccccc1	604 µM	0.26	
CCCCCCCCCS/C(S)=N/NC(=O)c1ccc(OC)cc1	2.46 µM	65	
CCCCCCCCCS/C(S)=N/NC(=O)c1ccc(F)cc1	1.57 µM	101	
CCCCCCCCCS/C(S)=N/NCc1ccccc1	8350 µM	0.02	
CCCCCCCCCS/C(S)=N/NC(=O)c1cccc2ccccc12	3.36 µM	47	
CCCCCCCCCS/C(S)=N/NC(=O)c1ccccn1	1.42 µM	112	
CCCCCCCCCS/C(=N/N(C)C(=O)c1ccccc1)SC		0	inactive
CCCCCCCCCS/C(S)=N/Cc1ccccc1	360 µM	0.44	
CCCCCCCCCS/C(S)=N/NC(=O)c1ccc(Cl)cc1	1.46 µM	109	
CCCCCCCCCS/C(S)=N/NC(=O)c1ccc(Cl)c(Cl)c1	1.93 µM	82	
CCCCCCCCCS/C(S)=N/NC(=O)c1ccccc1	1.59 µM	100	
CCCCCCCCCS/C(S)=N/c1ccccc1		0	inactive
